{
  "source": "ChEMBL document CHEMBL2331234",
  "about": "“Novel analgesic/anti-inflammatory agents: 1,5-diarylpyrrole nitrooxyalkyl ethers and related compounds as cyclooxygenase-2 inhibiting nitric oxide donors” (J Med Chem, 2013)",
  "key": {"Rattus norvegicus [1]": {"tested_on": "Rattus norvegicus", "assay": "Antiinflammatory activity in Sprague-Dawley/Wistar rat assessed as decrease in carrageenan-induced hyperalgesia at 20 mg/kg, po administered 4 hrs after carrageenan-challenge measured after 30 mins (reference value: 34.8 +/- 3.0 g)", "assay_type": "functional"}, "Rattus norvegicus [2]": {"tested_on": "Rattus norvegicus", "assay": "Antiinflammatory activity in Sprague-Dawley/Wistar osteoarthritis model rat assessed as decrease in monoiodoacetate-induced hyperalgesia at 20 mg/kg, po bid for 14 days administered from day of monoiodoacetate-challenge followed by additional compound treatment after 30 mins […] by paw pressure test (reference value: 30.4 +/- 3.1 g)", "assay_type": "functional"}, "[3]": {"biological_target": "T1, Prostaglandin G/H synthase 1 (Mus musculus, UniProt P22437)", "T1 sequence (P22437 whole entry)": "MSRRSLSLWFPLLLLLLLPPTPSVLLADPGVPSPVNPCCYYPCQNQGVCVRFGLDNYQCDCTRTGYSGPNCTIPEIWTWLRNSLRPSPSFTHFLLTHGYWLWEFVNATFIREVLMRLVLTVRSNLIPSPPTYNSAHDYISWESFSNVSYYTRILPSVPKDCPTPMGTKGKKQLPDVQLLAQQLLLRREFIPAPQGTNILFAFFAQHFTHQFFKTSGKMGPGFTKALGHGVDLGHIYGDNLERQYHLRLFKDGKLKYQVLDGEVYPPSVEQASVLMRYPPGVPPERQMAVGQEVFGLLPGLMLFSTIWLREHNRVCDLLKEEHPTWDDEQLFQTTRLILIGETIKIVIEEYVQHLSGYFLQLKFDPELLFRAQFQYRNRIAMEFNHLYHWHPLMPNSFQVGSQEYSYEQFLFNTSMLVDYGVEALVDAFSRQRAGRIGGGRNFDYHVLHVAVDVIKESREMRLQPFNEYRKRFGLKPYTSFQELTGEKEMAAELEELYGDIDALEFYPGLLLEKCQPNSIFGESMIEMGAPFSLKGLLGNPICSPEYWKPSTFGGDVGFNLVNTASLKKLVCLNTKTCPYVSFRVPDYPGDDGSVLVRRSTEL", "assay": "Inhibition of arachidonic acid-induced COX1 activity in mouse J774 cells assessed as decrease in PGE2 levels incubated for 15 mins prior to arachidonic acid-challenge measured after 30 mins by RIA", "assay_type": "cell-based", "summary_of_the_method": "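Cells were in DMEM with 10% FBS and adhered for 2 h at 37 °C. They were pretreated with compound (10 µM; 0.1-1 µM where inhibition exceeded 50%) for 15 min, then given 15 µM arachidonic acid for 30 min at 37 °C. Supernatant PGE2 was measured by RIA. Triplicate wells were used and the mean of three experiments reported. IC50 came from a variable-slope sigmoidal fit.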"}},
  "note": "pIC50: −log10 of the molar value.",
  "data": [
    {"smiles": "Cc1c(CCOCCO[N+](=O)[O-])cc(-c2ccc(S(C)(=O)=O)cc2)n1-c1ccc(F)cc1", "values": [
      {"measurement": "Activity", "setting": "Rattus norvegicus [1]", "result": 56.8, "unit": "g"},
      {"measurement": "Activity", "setting": "Rattus norvegicus [2]", "result": 45.1, "unit": "g"},
      {"measurement": "pIC50", "setting": "[3]", "result": "< 5.00"}
    ]}
  ]
}
